Measurements reported in ChEMBL document CHEMBL4346654 (Eur J Med Chem, 2019).
≈ marks a conversion by molar mass, not a printed value.

What was measured:
Type in all cases: functional
Staphylococcus aureus [1] = test: Antibacterial activity against MLS-resistant Staphylococcus aureus PU 32 expressing inducible ermA gene assessed as reduction in microbial growth by CLSI based two-fold broth dilution method
Streptococcus pneumoniae [2] = test: Antibacterial activity against erythromycin-susceptible Streptococcus pneumoniae ATCC49619 assessed as reduction in microbial growth by CLSI based two-fold broth dilution method
Streptococcus pneumoniae [3] = test: Bactericidal activity against erythromycin-susceptible Streptococcus pneumoniae ATCC49619 pretreated followed by subculture in absence of compound measured after 24 hrs
Method in brief: (§1)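 Isolates were identified by 16S rDNA sequencing. MIC was determined by CLSI-recommended two-fold broth dilution. For MBC, samples from 1–8 fold MIC were transferred to culture medium and subcultured for 24 h without antibiotic.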

Haemophilus influenzae [4] = test: Antibacterial activity against azithromycin-susceptible Haemophilus influenzae ATCC 49247 assessed as reduction in microbial growth by CLSI based two-fold broth dilution method
Streptococcus pneumoniae [5] = test: Selectivity ratio of MBC to MIC for erythromycin-susceptible Streptococcus pneumoniae ATCC49619; method in brief: as §1
Streptococcus pneumoniae [6] = test: Antibacterial activity against Streptococcus pneumoniae 07P390 expressing constitutive ermB gene assessed as reduction in microbial growth by CLSI based two-fold broth dilution method
Streptococcus pneumoniae [7] = test: Antibacterial activity against penicillin-susceptible Streptococcus pneumoniae PU 09 expressing mef gene assessed as reduction in microbial growth by CLSI based two-fold broth dilution method
Streptococcus pneumoniae [8] = test: Bactericidal activity against penicillin-susceptible Streptococcus pneumoniae PU 09 expressing mef gene pretreated followed by subculture in absence of compound measured after 24 hrs; method in brief: as §1
Streptococcus pneumoniae [9] = test: Selectivity ratio of MBC to MIC for penicillin-susceptible Streptococcus pneumoniae PU 09 expressing mef gene; method in brief: as §1
Haemophilus influenzae [10] = test: Bactericidal activity against azithromycin-susceptible Haemophilus influenzae ATCC 49247 pretreated followed by subculture in absence of compound measured after 24 hrs; method in brief: as §1
Haemophilus influenzae [11] = test: Selectivity ratio of MBC to MIC for azithromycin-susceptible Haemophilus influenzae ATCC 49247; method in brief: as §1
Streptococcus pyogenes [12] = test: Antibacterial activity against MLS-resistant Streptococcus pyogenes 01-968 expressing inducible ermB gene assessed as reduction in microbial growth by CLSI based two-fold broth dilution method
Streptococcus pyogenes [13] = test: Bactericidal activity against MLS-resistant Streptococcus pyogenes 01-968 expressing inducible ermB gene pretreated followed by subculture in absence of compound measured after 24 hrs
Method in brief: (§2)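 MBC assay. Following MIC determination by CLSI standard two-fold broth dilution, samples at 1–8 fold MIC were transferred to fresh culture medium. They were subcultured for 24 h without antibiotic. Isolates were identified by 16S rDNA sequencing. S. aureus ATCC 29213 was used as a control strain.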

Streptococcus pyogenes [14] = test: Selectivity ratio of MBC to MIC for MLS-resistant Streptococcus pyogenes 01-968 expressing inducible ermB gene
Method in brief: (§3)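 MBC/MIC ratio. MIC was measured by CLSI standard two-fold broth dilution. MBC was measured by transferring samples at 1–8 fold MIC to culture medium and subculturing for 24 h without antibiotic. Isolates were identified by 16S rDNA sequencing.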

Staphylococcus aureus [15] = test: Bactericidal activity against MLS/methicillin-resistant Staphylococcus aureus PU 32 expressing inducible ermA gene pretreated followed by subculture in absence of compound measured after 24 hrs; method in brief: as §2
Staphylococcus aureus [16] = test: Selectivity ratio of MBC to MIC for MLS/methicillin-resistant Staphylococcus aureus PU 32 expressing inducible ermA gene; method in brief: as §3
Staphylococcus aureus [17] = test: Antibacterial activity against MLS-resistant Staphylococcus aureus PU 20 expressing constitutive ermC gene assessed as reduction in microbial growth by CLSI based two-fold broth dilution method
Staphylococcus aureus [18] = test: Bactericidal activity against MLS-resistant Staphylococcus aureus PU 20 expressing constitutive ermC gene pretreated followed by subculture in absence of compound measured after 24 hrs; method in brief: as §2
Streptococcus pneumoniae [19] = test: Bactericidal activity against Streptococcus pneumoniae 07P390 expressing constitutive ermB gene pretreated followed by subculture in absence of compound measured after 24 hrs; method in brief: as §1

Row | Compound | MIC (Staphylococcus aureus [1]) [µg/mL] | MIC (Streptococcus pneumoniae [2]) [µg/mL] | MBC (Streptococcus pneumoniae [3]) [µg/mL] | MIC (Haemophilus influenzae [4]) [µg/mL] | Selectivity ratio (Streptococcus pneumoniae [5]) | MIC (Streptococcus pneumoniae [6]) [µg/mL] | MIC (Streptococcus pneumoniae [7]) [µg/mL] | MBC (Streptococcus pneumoniae [8]) [µg/mL] | Selectivity ratio (Streptococcus pneumoniae [9]) | MBC (Haemophilus influenzae [10]) [µg/mL] | Selectivity ratio (Haemophilus influenzae [11]) | MIC (Streptococcus pyogenes [12]) [µg/mL] | MBC (Streptococcus pyogenes [13]) [µg/mL] | Selectivity ratio (Streptococcus pyogenes [14]) | MBC (Staphylococcus aureus [15]) [µg/mL] | Selectivity ratio (Staphylococcus aureus [16]) | MIC (Staphylococcus aureus [17]) [µg/mL] | MBC (Staphylococcus aureus [18]) [µg/mL] | MBC (Streptococcus pneumoniae [19]) [µg/mL]
1 | CC[C@H]1OC(=O)[C@@](C)(F)C(=O)[C@H](C)[C@@H](O[C@@H]2O[C@H](C)C[C@H](N(C)C)[C@H]2O)[C@](C)(OC)C[C@@H](C)/C(=N\OC/C=C/c2cncc(N)c2)[C@H](C)[C@H]2OC(=O)O[C@@]21C | 0.5 | 0.125 | 0.125 (≈ 0.16 µM) | 8 | 1 | > 32 | 1 | 1 (≈ 1.28 µM) | 1 | 16 (≈ 20.5 µM) | 2 | 0.031 | > 0.25 | >8 | > 4 | >8 | 256 | > 256 | 
2 | CC[C@H]1OC(=O)[C@@](C)(F)C(=O)[C@H](C)[C@@H](O[C@@H]2O[C@H](C)C[C@H](N(C)C)[C@H]2O)[C@](C)(OC)C[C@@H](C)/C(=N\OC/C=C/c2ccc3ncc(C(=O)O)cc3c2)[C@H](C)[C@H]2OC(=O)O[C@@]21C | 4 | 1 | 2 (≈ 2.33 µM) | 32 | 2 | 32 | 16 | 32 (≈ 37.3 µM) | 2 | 64 (≈ 74.6 µM) | 2 | 0.062 | > 0.5 | >8 | > 32 | >8 | > 256 |  | > 32
3 | CC[C@H]1OC(=O)[C@@](C)(F)C(=O)[C@H](C)[C@@H](O[C@@H]2O[C@H](C)C[C@H](N(C)C)[C@H]2O)[C@](C)(OC)C[C@@H](C)/C(=N\OCC#Cc2ccc(N)nc2)[C@H](C)[C@H]2OC(=O)O[C@@]21C | 1 | 0.25 | 0.5 (≈ 0.644 µM) | 16 | 2 | > 32 | 2 | 2 (≈ 2.57 µM) | 1 | 32 (≈ 41.2 µM) | 2 | 0.125 | > 1 | >8 | > 8 | >8 | 256 | > 256 | 
4 | CC[C@H]1OC(=O)[C@@](C)(F)C(=O)[C@H](C)[C@@H](O[C@@H]2O[C@H](C)C[C@H](N(C)C)[C@H]2O)[C@](C)(OC)C[C@@H](C)/C(=N\OCC#Cc2cncc(N)c2)[C@H](C)[C@H]2OC(=O)O[C@@]21C | 0.5 | 0.25 | 0.5 (≈ 0.644 µM) | 16 | 2 | > 32 | 4 | 4 (≈ 5.15 µM) | 1 | 32 (≈ 41.2 µM) | 2 | 0.062 | > 0.5 | >8 | > 4 | >8 | > 256 |  | 
5 | CC[C@H]1OC(=O)[C@@](C)(F)C(=O)[C@H](C)[C@@H](O[C@@H]2O[C@H](C)C[C@H](N(C)C)[C@H]2O)[C@](C)(OC)C[C@@H](C)/C(=N\OCC#Cc2cncc(C(N)=O)c2)[C@H](C)[C@H]2OC(=O)O[C@@]21C | 1 | 0.25 | 1 (≈ 1.24 µM) | 16 | 4 | > 32 | 2 | 2 (≈ 2.48 µM) | 1 | 32 (≈ 39.8 µM) | 2 | 0.125 | > 1 | >8 | > 8 | >8 | > 256 |  | 
6 | CC[C@H]1OC(=O)[C@@](C)(F)C(=O)[C@H](C)[C@@H](O[C@@H]2O[C@H](C)C[C@H](N(C)C)[C@H]2O)[C@](C)(OC)C[C@@H](C)/C(=N\OCC#Cc2ccc([N+](=O)[O-])nc2)[C@H](C)[C@H]2OC(=O)O[C@@]21C | 0.25 | 0.125 | 0.125 (≈ 0.155 µM) | 16 | 1 | > 32 | 1 | 4 (≈ 4.96 µM) | 4 | 32 (≈ 39.7 µM) | 2 | 0.016 | 0.062 (≈ 0.0768 µM) | 4 | 2 (≈ 2.48 µM) | 8 | 128 | > 256 | 
7 | CC[C@H]1OC(=O)[C@@](C)(F)C(=O)[C@H](C)[C@@H](O[C@@H]2O[C@H](C)C[C@H](N(C)C)[C@H]2O)[C@](C)(OC)C[C@@H](C)/C(=N\OC/C=C/c2cncc(C(=O)O)c2)[C@H](C)[C@H]2OC(=O)O[C@@]21C | 8 | 0.25 | 0.5 (≈ 0.619 µM) | 32 | 2 | > 32 | 8 | 16 (≈ 19.8 µM) | 2 | 32 (≈ 39.6 µM) | 1 | 0.5 | > 4 | >8 | > 64 | >8 | > 256 |  | 
8 | CC[C@H]1OC(=O)[C@@](C)(F)C(=O)[C@H](C)[C@@H](O[C@@H]2O[C@H](C)C[C@H](N(C)C)[C@H]2O)[C@](C)(OC)C[C@@H](C)/C(=N\OCC#Cc2cncc(NC(C)=O)c2)[C@H](C)[C@H]2OC(=O)O[C@@]21C | 1 | 0.062 | 0.25 (≈ 0.305 µM) | 8 | 4 | > 32 | 4 | 4 (≈ 4.88 µM) | 1 | 16 (≈ 19.5 µM) | 2 | 0.125 | > 1 | >8 | > 8 | >8 | > 256 |  | 
9 | CC[C@H]1OC(=O)[C@@](C)(F)C(=O)[C@H](C)[C@@H](O[C@@H]2O[C@H](C)C[C@H](N(C)C)[C@H]2O)[C@](C)(OC)C[C@@H](C)/C(=N\OCC#Cc2cncc(C#N)c2)[C@H](C)[C@H]2OC(=O)O[C@@]21C | 0.5 | 0.125 | 0.125 (≈ 0.159 µM) | 8 | 1 | > 32 | 1 | 2 (≈ 2.54 µM) | 2 | 16 (≈ 20.3 µM) | 2 | 0.25 | > 2 | >8 | > 4 | >8 | 128 | > 256 | 
10 | CC[C@H]1OC(=O)[C@H](C)[C@@H](O[C@H]2C[C@@](C)(OC)[C@@H](O)[C@H](C)O2)[C@H](C)[C@@H](O[C@@H]2O[C@H](C)C[C@H](N(C)C)[C@H]2O)[C@](C)(OC)C[C@@H](C)C(=O)[C@H](C)[C@@H](O)[C@]1(C)O [CLARITHROMYCIN] | 32 | 0.062 | 0.25 (≈ 0.334 µM) | 4 | 4 | > 32 | 4 | 32 (≈ 42.8 µM) | 8 | 8 (≈ 10.7 µM) | 2 | 8 | > 64 | >8 | > 256 | >8 | > 256 |  | 
